The values below come from ChEMBL document CHEMBL4340526, “Discovery and Mechanistic Study of Tailor-Made Quinoline Derivatives as Topoisomerase 1 Poison with Potent Anticancer Activity” (J Med Chem, 2019).

pIC50: −log10 of the molar value. Active and inactive are the calls of the source. The rule behind the calls is not given here.

For data set [1], the target named is T1, DNA topoisomerase 1 (Homo sapiens, UniProt P11387).
T1 sequence (P11387 whole entry): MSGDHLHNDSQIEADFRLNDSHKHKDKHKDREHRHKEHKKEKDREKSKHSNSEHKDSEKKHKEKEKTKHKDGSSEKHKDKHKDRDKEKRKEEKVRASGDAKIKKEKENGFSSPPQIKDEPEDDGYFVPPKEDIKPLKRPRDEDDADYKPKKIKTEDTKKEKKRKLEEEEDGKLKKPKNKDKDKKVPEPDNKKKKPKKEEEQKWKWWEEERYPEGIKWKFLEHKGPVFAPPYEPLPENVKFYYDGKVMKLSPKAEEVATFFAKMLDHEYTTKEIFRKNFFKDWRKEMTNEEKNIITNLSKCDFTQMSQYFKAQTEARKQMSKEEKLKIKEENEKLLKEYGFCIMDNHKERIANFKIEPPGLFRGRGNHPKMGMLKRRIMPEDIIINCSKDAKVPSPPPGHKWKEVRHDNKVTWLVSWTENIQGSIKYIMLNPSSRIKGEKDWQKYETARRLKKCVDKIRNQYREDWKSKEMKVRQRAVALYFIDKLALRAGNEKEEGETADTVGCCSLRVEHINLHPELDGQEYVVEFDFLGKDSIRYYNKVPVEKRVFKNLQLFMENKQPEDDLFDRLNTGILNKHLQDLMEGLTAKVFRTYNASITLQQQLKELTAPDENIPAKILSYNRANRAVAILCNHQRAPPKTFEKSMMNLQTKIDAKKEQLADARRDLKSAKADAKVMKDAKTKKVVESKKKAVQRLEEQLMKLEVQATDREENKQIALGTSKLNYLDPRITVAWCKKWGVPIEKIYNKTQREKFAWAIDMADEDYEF
Put plainly: Poison activity at recombinant human TOP1 expressed in baculovirus infected Sf9 insect cells assessed as decrease in relaxed supercoiled pBS(SK+) DNA mobility measured after 30 mins by ethidium bromide staining based agarose gel electrophoresis. The method in brief:
(§1)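 Top1 is recombinant human enzyme purified from baculovirus-infected Sf-9 cells. Supercoiled pBS (SK+) DNA (90 fmol) is incubated with 30 fmol Top1 (3:1 DNA:enzyme molar ratio) in relaxation buffer, with compound added simultaneously, 30 min at 37 °C. Relaxed isomers are resolved on 1% agarose and percent relaxation inhibition is quantified. Triplicate, mean ± SD.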

Data set [2] can be described thus: Stability of the compound in human plasma assessed as parent compound remaining at […] measured after 2 hrs by LC-MS/MS analysis. The format is ADME, cell-free. The note with it: read-out: Stability. In outline: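 Plasma is thawed, spun at 1400 RCF for 15 min at 4 °C, and supernatant used. Compound (final 1 μM, diluted from acetonitrile/water stock) is incubated in human plasma 2 h at 37 °C with gentle shaking. Aliquots at 0, 15, 30, 60 and 120 min are precipitated with acetonitrile containing internal standard and analyzed by LC–MS/MS. The 0 min reference uses heat-inactivated plasma (56 °C, 45 min). Value is mean % remaining at 2 h.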

For data set [3], the target named is T1, DNA topoisomerase 1. Nature of the data set: Poison activity at TOP1 in human MCF7 cells assessed as decrease in relaxed supercoiled pBS(SK+) DNA mobility measured after 30 mins by ethidium bromide staining based agarose gel electrophoresis. The format is cell-based. In outline: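 The Top1 source is MCF7 whole-cell extract (endogenous enzyme). Extract is incubated with 0.3 μg supercoiled pBS (SK+) DNA and compound added together, 30 min at 37 °C, in relaxation buffer. Supercoiled and relaxed forms are separated on 1% agarose and percent relaxation inhibition is quantified. Triplicate, mean ± SD.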

For data set [4], the target named is T2, DNA topoisomerase 1 (Homo sapiens) (UniProt P11387).
T2 sequence (whole entry): T1 sequence (P11387 whole entry)
Nature of the data set: Poison activity at recombinant human TOP1 expressed in baculovirus infected Sf9 insect cells assessed as decrease in relaxed supercoiled pBS(SK+) DNA mobility at 100 uM measured after 30 mins by ethidium bromide staining based agarose gel electrophoresis relative to control. More on the design: scale not given: the % may be the effect or the level left. The method in brief: as §1

The target of data set [5] is T2, DNA topoisomerase 1 (Homo sapiens). Nature of the data set: Poison activity at recombinant human TOP1 expressed in baculovirus infected Sf9 insect cells assessed as decrease in relaxed supercoiled pBS(SK+) DNA mobility at 10 uM measured after 30 mins by ethidium bromide staining based agarose gel electrophoresis relative to control. More on the design: scale not given: the % may be the effect or the level left. In outline: as §1

Data set [6] has as its system DNA. Nature of the data set: Binding affinity to Escherichia coli pBS(SK+) DNA assessed as TOP1-mediated unwinding effect at 50 to 200 uM measured after 15 mins by EtBr staining based agarose gel electrophoresis method. The format is nucleic-acid assay. The method in brief:
(§2)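 Relaxed pBS (SK+) substrate made by treating supercoiled plasmid with excess Top1, then proteinase K digestion at 37 °C, phenol/chloroform extraction and ethanol precipitation. Reactions hold 50 fmol relaxed DNA with compound (20, 50, 100, 200 μM) and are incubated 15 min at 37 °C. Read-out is 1% agarose gel stained with 0.5 μg/mL EtBr under UV, scoring net negative supercoiling.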

Data set [7] has as its system Calf thymus DNA. Put plainly: Displacement of ethidium bromide from calf thymus DNA up to 300 uM by fluorescence assay. The data set is classed as nucleic-acid assay. The note with it: Bos taurus. In outline: (§3)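 Ethidium displacement fluorescence at 25 °C in fluorescence buffer containing 1 μM EtBr and 5 nM calf thymus DNA, with compound titrated 0–300 μM. Emission is read at 590 nm with 510 nm excitation and plotted as % EtBr bound.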

The subject of data set [8] is MEF. Nature of the data set: Cytotoxicity against TDP1-positive MEF cells assessed as reduction in cell viability measured after 72 hrs by MTT assay. The format is functional, cell-based. The note with it: Mus musculus. In outline: (§4)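 Cell lines are HCT116, HeLa, NIH:OVCAR-3, and primary TDP1+/+ and TDP1−/− mouse embryonic fibroblasts, each exposed to variable compound concentrations. Viability is measured by MTT. Percent inhibition at each concentration is calculated against untreated control, and IC50 is estimated from these values.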
On the technique in general: Tetrazolium dyes change colour on reduction, which living cells bring about.

The test system of data set [9] is MEF. Nature of the data set: Cytotoxicity against TDP1-deficient MEF cells assessed as reduction in cell viability measured after 72 hrs by MTT assay. The format is functional, cell-based. The following applies: Mus musculus. The method in brief: as §4
Data set [10] has as its system DNA. Put plainly: Binding affinity to Escherichia coli pBS(SK+) DNA assessed as TOP1-mediated unwinding effect at 20 to 200 uM measured after 15 mins by EtBr staining based agarose gel electrophoresis method. The format is nucleic-acid assay. The method in brief:
as §2

The test system of data set [11] is Calf thymus DNA. Nature of the data set: Displacement of ethidium bromide from calf thymus DNA at 200 uM by fluorescence assay. The data set is classed as nucleic-acid assay. The note with it: Bos taurus. In outline:
as §3

The subject of another data set is HCT-116. Nature of the data set: Cytotoxicity against human HCT116 cells assessed as reduction in cell viability measured after 72 hrs by MTT assay. The following applies: HCT-116, 72 h. The format is functional, cell-based. In outline: as §4
Data set [12] can be described thus: Cytotoxicity against human NIH:OVCAR3 cells assessed as reduction in cell viability measured after 72 hrs by MTT assay. The data set is classed as functional, cell-based. The following applies: OVCAR-3, 72 h. The method in brief:
as §4

The subject of a further data set is HEK293. Put plainly: Cytotoxicity against HEK293 cells assessed as reduction in cell viability measured after 72 hrs by MTT assay. The following applies: Homo sapiens, HEK293, 72 h. The data set is classed as cell-based. The method in brief: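 MTT cell survival assay in HEK293 cells (from the Developmental Therapeutics Program) exposed to a range of compound concentrations. Percent inhibition of viability at each concentration calculated relative to untreated control, and IC50 estimated from these values.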

Data set [13] deals with Calf thymus DNA. Put plainly: Displacement of ethidium bromide from calf thymus DNA at 50 uM by fluorescence assay. The format is nucleic-acid assay. The note with it: Bos taurus. In outline: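 Fluorescence ethidium displacement run at 25 °C with 1 μM EtBr and 5 nM calf thymus DNA in fluorescence buffer. Test compound titrated over 0–300 μM. EtBr emission read at 590 nm with excitation at 510 nm. Result expressed as % EtBr remaining bound.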

On to `COc1ccc(-c2ccc3ncc(-c4nnco4)c(NCCCn4ccnc4)c3c2)cc1OC`, for which, on DNA topoisomerase 1 [1], the pIC50 (commonly the negative decadic logarithm of the IC50, by convention in mol/L) is less than 5.00.
On the same count and under the same terms, as for `CCOC(=O)c1cnc2ccc(-c3ccc(OC)c(OC)c3)cc2c1NCCCn1ccnc1`, the figure is less than 5.00.
`COc1ccc(-c2ccc3ncc(-c4nnco4)c(NCCCN4CCOCC4)c3c2)cc1`: the pIC50 is 5.75 on DNA topoisomerase 1 [1] and 5.60 on DNA topoisomerase 1 [3]. Further, the remaining at 2 h in data set [2] is 83.4%.
As for `COc1ccc(-c2ccc3ncc(-c4nnco4)c(NCCCn4ccnc4)c3c2)c(C)c1`, the pIC50 on DNA topoisomerase 1 [1] was less than 5.00.
Turning to `CC[C@@]1(O)C(=O)OCc2c1cc1n(c2=O)Cc2cc3ccccc3nc2-1` [CAMPTOTHECIN], the remaining at 2 h in data set [2] came to 15.7%.
Take `COc1ccc(-c2ccc3ncc(-c4nnco4)c(NCCCN4CCOCC4)c3c2)cc1OC`: the pIC50 on DNA topoisomerase 1 [1] was less than 5.00.
Same read-out and setting: as for `CCOC(=O)c1cnc2ccc(-c3ccc(OC)cc3)cc2c1NCCCn1ccnc1`, the figure is less than 5.00.
`COc1ccc(-c2ccc3ncc(-c4nnco4)c(NCCN4CCOCC4)c3c2)cc1OC`: the negative logarithm of the IC50 (pIC50) on DNA topoisomerase 1 [1] is less than 5.00. In data set [4], the Activity came out at 20%.
Consider `Fc1ccc(-c2ccc3ncc(-c4nnco4)c(NCCCn4ccnc4)c3c2)cc1`, for which the pIC50 at DNA topoisomerase 1 [1] was less than 5.00.
On the same count and under the same terms, to `COc1ccc(-c2ccc3ncc(-c4nnc(C)o4)c(NCCCn4ccnc4)c3c2)cc1` belongs less than 5.00; to `COc1ccc(-c2ccc3ncc(-c4nnco4)c(NCCn4ccnc4)c3c2)cc1`, less than 5.00.
Turning to `COc1ccccc1-c1ccc2ncc(-c3nnco3)c(NCCCn3ccnc3)c2c1`, the pIC50 at DNA topoisomerase 1 [1] was less than 5.00.
The same measure, in the same setting: as for `COc1ccc(-c2ccc3ncc(-c4nnc(N)o4)c(NCCCn4ccnc4)c3c2)cc1`, the figure is less than 5.00.
The same measure, in the same setting: as for `COc1ccc(-c2ccc3ncc(-c4nnc(C)o4)c(NCCN4CCOCC4)c3c2)cc1`, the figure is less than 5.00.
On the same count and under the same terms, as for `CNc1c(-c2nnco2)cnc2ccc(-c3ccc(OC)cc3)cc12`, the figure is less than 5.00; as for `Oc1ccc(-c2ccc3ncc(-c4nnco4)c(NCCCn4ccnc4)c3c2)cc1`, less than 5.00.
In the case of `Cc1ccc(-c2ccc3ncc(-c4nnco4)c(NCCCN4CCOCC4)c3c2)cc1`, at DNA topoisomerase 1 [1], the pIC50 is less than 5.00.
`c1ccc(-c2ccc3ncc(-c4nnco4)c(NCCCn4ccnc4)c3c2)cc1`: at DNA topoisomerase 1 [1], the pIC50 is less than 5.00. Moreover, the Activity in [5] was found to be 40%.
Take `COc1ccc(-c2ccc3ncc(-c4nnco4)c(NCCCn4ccnc4)c3c2)c(OC)c1`: the pIC50 on DNA topoisomerase 1 [1] is less than 5.00.
Still for that read-out and setting: as for `COc1ccc(-c2ccc3ncc(-c4nnc(C)o4)c(NCCN4CCOCC4)c3c2)cc1OC`, the figure is less than 5.00.
Turning to `COc1cc([C@@H]2c3cc4c(cc3[C@@H](O[C@@H]3O[C@@H]5CO[C@@H](C)O[C@H]5[C@H](O)[C@H]3O)[C@H]3COC(=O)[C@H]23)OCO4)cc(OC)c1O`, the outcome with DNA [6] and with Calf thymus DNA [7] was inactive.
Take `COc1ccc(-c2ccc3ncc(-c4nnco4)c(NCCCn4ccnc4)c3c2)cc1`: the pIC50 with MEF [8] is 5.54; with MEF [9], 5.99; in the data set with HCT-116, 5.63; in data set [12], 5.63; with HEK293, 5.08. In [2], the remaining at 2 h amounted to 93.3%. Moreover, the result in the data set on DNA [10] and in the data set on Calf thymus DNA [11] was inactive.
In the case of `N#Cc1ccc(-c2ccc3ncc(-c4nnco4)c(NCCCn4ccnc4)c3c2)cc1`, the pIC50 at DNA topoisomerase 1 [1] is less than 5.00.
Take `COc1cc(NS(C)(=O)=O)ccc1Nc1c2ccccc2nc2ccccc12`: the result in the data set with DNA [6] and in the data set with Calf thymus DNA [13] was Active.
Consider `COc1ccc(-c2ccc3ncc(-c4nnco4)c(NCCN4CCOCC4)c3c2)cc1`, for which, on DNA topoisomerase 1 [1], the pIC50 is less than 5.00. In addition, in data set [4], the Activity worked out at 50%.
